Laboratory results: PMC4134960 (Pharmacological research : the official journal of the …, 2014)
Read-outs that look alike come from different tables or passages of the source.

How the values were obtained:
human ABCB1 = human ABCB1 (Homo sapiens, UniProt P08183); assay: Transepithelial transport in monolayers of MDCKII cells over-expressing ABCB1; details: for A to B transport (percentage of drug appearing in the opposite compartment) / B to A transport (percentage of drug appearing in the opposite compartment) / Ratio BA/AB (relative transport ratio): MDCKII over-expressing ABCB1, after 4h, 5 μM (compound 8: 1 μM); for Vectorial transport by ABCB1 (in words): MDCKII transduced with human ABCB1
murine Abcg2 = biological target: T1, murine Abcg2 (Mus musculus, UniProt Q7TMS5); assay: Transepithelial transport in monolayers of MDCKII cells over-expressing Abcg2; type: in vitro ADME
T1 sequence (Q7TMS5 1-657): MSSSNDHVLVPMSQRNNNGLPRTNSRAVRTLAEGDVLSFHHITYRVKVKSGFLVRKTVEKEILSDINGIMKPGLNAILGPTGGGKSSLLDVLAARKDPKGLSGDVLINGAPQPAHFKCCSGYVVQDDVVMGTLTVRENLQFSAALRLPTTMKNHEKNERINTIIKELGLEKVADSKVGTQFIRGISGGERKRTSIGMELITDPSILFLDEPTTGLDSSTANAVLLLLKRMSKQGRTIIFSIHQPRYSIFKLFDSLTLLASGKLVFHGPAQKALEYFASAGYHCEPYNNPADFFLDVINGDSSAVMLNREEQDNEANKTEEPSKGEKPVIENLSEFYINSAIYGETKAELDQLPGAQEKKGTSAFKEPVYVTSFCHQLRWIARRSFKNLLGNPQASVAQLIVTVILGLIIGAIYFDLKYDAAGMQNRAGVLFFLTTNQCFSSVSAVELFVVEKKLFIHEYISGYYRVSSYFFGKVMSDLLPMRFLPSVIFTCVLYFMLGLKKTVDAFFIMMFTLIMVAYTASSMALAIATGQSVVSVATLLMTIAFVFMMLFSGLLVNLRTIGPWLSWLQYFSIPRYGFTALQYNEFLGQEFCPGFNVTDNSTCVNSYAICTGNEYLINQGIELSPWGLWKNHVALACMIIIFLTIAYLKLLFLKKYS

[1] = cited from earlier work; for PSA (polar surface area): ref Moreno-Sanz et al., 2013
wild-type MDCKII cells = assay: Transepithelial transport in monolayers of wild-type MDCKII cells
FAAH [2] = biological target: T2, FAAH (Mus musculus, UniProt O08914); details: cited from earlier work; for Brain ID50: inhibition of brain FAAH activity after systemic administration in mice, ref Moreno-Sanz et al., 2013
T2 sequence (O08914 1-579): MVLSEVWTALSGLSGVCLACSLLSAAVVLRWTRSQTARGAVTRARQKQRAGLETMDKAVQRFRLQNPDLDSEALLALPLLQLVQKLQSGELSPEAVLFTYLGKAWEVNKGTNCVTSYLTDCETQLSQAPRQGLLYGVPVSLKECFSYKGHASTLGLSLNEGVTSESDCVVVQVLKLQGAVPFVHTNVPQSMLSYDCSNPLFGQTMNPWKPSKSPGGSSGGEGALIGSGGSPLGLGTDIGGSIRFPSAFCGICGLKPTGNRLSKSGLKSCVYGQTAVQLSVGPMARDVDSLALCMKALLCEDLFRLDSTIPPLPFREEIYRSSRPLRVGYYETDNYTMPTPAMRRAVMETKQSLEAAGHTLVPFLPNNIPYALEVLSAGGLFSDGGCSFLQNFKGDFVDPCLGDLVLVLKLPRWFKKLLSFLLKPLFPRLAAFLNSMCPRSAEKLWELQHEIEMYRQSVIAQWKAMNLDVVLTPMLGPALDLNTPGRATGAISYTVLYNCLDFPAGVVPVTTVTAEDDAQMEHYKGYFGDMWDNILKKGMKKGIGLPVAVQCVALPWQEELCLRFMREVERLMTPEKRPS

Abcg2 = biological target: T3, Abcg2 (Mus musculus, UniProt Q7TMS5); assay: Transepithelial transport in monolayers of MDCKII cells over-expressing Abcg2; type: in vitro ADME, murine; details: mouse, Ratio BA/AB (relative transport ratio), MDCKII over-expressing Abcg2, after 4h, 5 μM (compound 8: 1 μM)
T3 sequence (Q7TMS5 1-657): T1 sequence (Q7TMS5 1-657)

[3] = Transepithelial transport in monolayers of wild-type MDCKII cells; details: dog, MDCK, Ratio BA/AB (relative transport ratio), after 4h, 5 μM (compound 8: 1 μM)
[4] = Brain-to-plasma ratio of URB937 in wild-type and transporter knockout mice; type: in vivo; details: 5 mg/kg i.p., 1 h
Summary of the method: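 Male 9-week FVB wild-type, Mdr1a/b−/−, Bcrp−/− and Mdr1a/b−/−-Bcrp−/− mice received the test compound i.p. in saline/PEG400/Tween-80 (18:1:1, v/v/v) at 10 mL/kg and were killed 1 h later. Plasma came from cardiac blood spun at 2000 × g for 20 min. Brain was homogenized in 50 mM Tris-HCl pH 7.5/0.32 M sucrose, spun at 1000 × g for 10 min at 4°C, and extracted with methanol/chloroform. Read-out by LC/MS on C18 (m/z 377). n = 3–4, mean ± SEM.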

FAAH [5] = biological target: T2, FAAH; type: in vivo, mice
Summary of the method: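 Dosing was i.p. in saline/PEG400/Tween-80 (18:1:1), with kill at 1 h. Brain S1 fraction (1000 × g; 50 μg protein by BCA) was incubated 30 min at 37°C in 50 mM Tris-HCl pH 7.5 with 0.05% fatty acid-free BSA, 10 μM anandamide and [ethanolamine-3H]anandamide (10,000 cpm). The reaction was stopped with chloroform/methanol (1:1), and aqueous-phase radioactivity counted by scintillation. n = 3–4, mean ± SEM, ANOVA with Dunnett's test vs vehicle.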

[6] = MDCKII over-expressing Abcg2, after 4h, 5 μM (compound 8: 1 μM)
[7] = after 4h, 5 μM (compound 8: 1 μM)

human ABCB1, sequence (P08183 whole entry): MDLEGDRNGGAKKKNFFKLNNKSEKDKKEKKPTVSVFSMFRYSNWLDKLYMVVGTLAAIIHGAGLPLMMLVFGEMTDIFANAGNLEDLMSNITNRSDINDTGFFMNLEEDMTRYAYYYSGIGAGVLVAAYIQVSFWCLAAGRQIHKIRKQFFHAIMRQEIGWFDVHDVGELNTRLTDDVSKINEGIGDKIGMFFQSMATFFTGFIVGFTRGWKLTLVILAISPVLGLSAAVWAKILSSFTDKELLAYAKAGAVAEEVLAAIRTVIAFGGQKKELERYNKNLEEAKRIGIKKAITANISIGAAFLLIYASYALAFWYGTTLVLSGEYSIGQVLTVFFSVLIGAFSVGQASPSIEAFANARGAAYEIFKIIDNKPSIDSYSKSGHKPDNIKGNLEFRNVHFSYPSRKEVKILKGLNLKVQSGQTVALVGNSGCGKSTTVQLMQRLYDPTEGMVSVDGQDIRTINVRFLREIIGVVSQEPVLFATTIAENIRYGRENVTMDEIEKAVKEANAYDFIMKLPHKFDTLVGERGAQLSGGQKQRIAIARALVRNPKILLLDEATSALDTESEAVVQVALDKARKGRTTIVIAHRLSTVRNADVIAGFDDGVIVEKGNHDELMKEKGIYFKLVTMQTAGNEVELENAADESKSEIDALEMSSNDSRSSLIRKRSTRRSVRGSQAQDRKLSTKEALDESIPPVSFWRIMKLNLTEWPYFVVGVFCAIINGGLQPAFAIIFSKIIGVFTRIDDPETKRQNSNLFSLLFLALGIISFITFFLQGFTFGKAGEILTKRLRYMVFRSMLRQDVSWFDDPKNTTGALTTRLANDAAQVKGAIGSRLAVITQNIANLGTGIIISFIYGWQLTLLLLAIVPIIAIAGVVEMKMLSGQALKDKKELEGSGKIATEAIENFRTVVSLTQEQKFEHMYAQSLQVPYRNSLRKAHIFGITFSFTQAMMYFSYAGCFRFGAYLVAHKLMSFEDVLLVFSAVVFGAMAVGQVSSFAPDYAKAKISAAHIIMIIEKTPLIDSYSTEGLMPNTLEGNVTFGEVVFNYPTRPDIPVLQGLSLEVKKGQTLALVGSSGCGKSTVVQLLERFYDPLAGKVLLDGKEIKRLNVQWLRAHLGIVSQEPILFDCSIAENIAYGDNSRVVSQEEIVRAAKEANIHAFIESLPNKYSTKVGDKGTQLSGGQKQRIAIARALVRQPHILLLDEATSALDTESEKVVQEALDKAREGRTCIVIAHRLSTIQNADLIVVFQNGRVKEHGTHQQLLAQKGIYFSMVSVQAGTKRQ

Row | Structure (SMILES) | A to B transport (percentage of drug appearing in the opposite compartment) (human ABCB1) [%] | B to A transport (percentage of drug appearing in the opposite compartment) (human ABCB1) [%] | A to B transport (percentage of drug appearing in the opposite compartment) (murine Abcg2; [6]) [%] | B to A transport (percentage of drug appearing in the opposite compartment) (murine Abcg2; [6]) [%] | PSA (polar surface area) [1] [Å^2] | A to B transport (percentage of drug appearing in the opposite compartment) (wild-type MDCKII cells; [7]) [%] | B to A transport (percentage of drug appearing in the opposite compartment) (wild-type MDCKII cells; [7]) [%] | Ratio BA/AB (relative transport ratio) (human ABCB1) | Brain ID50 (FAAH [2]) [mg/kg] | Vectorial transport by ABCB1 (in words) (human ABCB1) | further results
1 | CNC(=O)c1cccc(-c2cc(OC(=O)NC3CCCCC3)ccc2O)c1 [Compound 1] | 8.55 ± 1.79 | 67.4 ± 14.5 | 6.99 ± 0.99 | 69.8 ± 16.9 | 73 | 21.7 ± 0.96 | 48.1 ± 2.33 | – | – | – | –
2 | CN(C)C(=O)c1cccc(-c2cc(OC(=O)NC3CCCCC3)ccc2O)c1 [Compound 2] | 8.86 ± 0.95 | 58.6 ± 3.85 | 6.95 ± 0.42 | 91.0 ± 12.7 | 65 | 25.6 ± 1.96 | 43.1 ± 4.48 | 6.65 ± 0.36 | 5 | – | –
3 | CC(=O)c1cccc(-c2cc(OC(=O)NC3CCCCC3)ccc2O)c1 [Compound 3] | 39.8 ± 1.88 | 57.6 ± 7.90 | 24.5 ± 2.39 | 30.5 ± 0.75 | 62 | 39.4 ± 0.54 | 46.8 ± 2.73 | 1.44 ± 0.13 | <1 | no significant vectorial transport | Transport substrate for Abcg2 (in words) (murine Abcg2; MDCKII over-expressing Abcg2): did not behave as a transport substrate for Abcg2; Ratio BA/AB (relative transport ratio) (murine Abcg2; [6]): 1.25 ± 0.13
4 | O=C(NC1CCCCC1)Oc1ccc(O)c(-c2cccc(C(=O)O)c2)c1 [Compound 4] | – | – | – | – | 77 | 4.93 ± 0.88 | 5.21 ± 0.42 | – | 12 | – | Translocation in apical or basolateral direction (in words) (wild-type MDCKII cells): minimal translocation in either the apical or basolateral direction
5 | COc1ccc(OC(=O)NC2CCCCC2)cc1-c1cccc(C(N)=O)c1 [Compound 7] | 21.6 ± 0.55 | 45.1 ± 3.61 | 7.29 ± 1.30 | 98.8 ± 16.6 | 74 | 29.3 ± 0.44 | 37.1 ± 1.48 | 2.08 ± 0.11 | – | no significant vectorial transport | –
6 | Cc1ccc(OC(=O)NC2CCCCC2)cc1-c1cccc(C(N)=O)c1 [Compound 8, cyclohexylcarbamic acid 3′-carbamoyl-6-methylbiphenyl-3-yl ester] | 20.7 ± 1.00 | 35.8 ± 0.43 | 5.59 ± 0.58 | 64.8 ± 4.87 | 66 | 26.0 ± 1.52 | 27.3 ± 3.8 | – | – | no significant vectorial transport | efflux ratio at 4 h (Abcg2): ≥ 10; Ratio BA/AB (relative transport ratio) (wild-type MDCKII cells; [7]): 1.06 ± 0.15; efflux ratio at 4 h [3]: ~1
7 | N.NC(=O)c1cccc(-c2cc(OC(=O)NC3CCCCC3)ccc2OS(=O)(=O)O)c1 [Compound 9] | – | – | – | – | 117 | 7.92 ± 0.41 | 7.49 ± 0.39 | – | >75 | – | Translocation in apical or basolateral direction (in words) (wild-type MDCKII cells): minimal translocation in either the apical or basolateral direction
8 | COc1ccc2c3c([nH]c2c1)[C@H](CC(C)C)N1C(=O)[C@H](CCC(=O)OC(C)(C)C)NC(=O)[C@@H]1C3 [Ko143, reference compound] | – | – | – | – | – | – | – | – | – | – | Effect of inhibitor on translocation of all compounds (in words) (murine Abcg2; MDCKII over-expressing Abcg2, Ko143 1 μM): blocked
9 | NC(=O)c1cccc(-c2cc(OC(=O)NC3CCCCC3)ccc2O)c1 [URB937, cyclohexylcarbamic acid 3′-carbamoyl-6-hydroxybiphenyl-3-yl ester] | 5.89 ± 1.33 | 50.2 ± 4.02 | 1.68 ± 0.12 | 25.9 ± 1.44 | – | 17.78 ± 2.12 | 44.3 ± 5.35 | – | 40 | – | Brain-to-plasma ratio (in words) ([4]; Abcb1-deficient (Mdr1a/b−/−) mice): not significantly different from controls; Brain-to-plasma ratio (in words) ([4]; Mdr1a/b−/−-Bcrp−/− mice): significantly increased; Effect on brain FAAH activity (in words) (FAAH [5]; Mdr1a/b−/−-Bcrp−/− mice, 5 mg/kg i.p.): drastically inhibited; inhibition at 5 mg/kg (FAAH [5]; mouse, ip, read-out: Inhibition of brain FAAH): 26%; Effect on brain FAAH activity (in words) (FAAH [5]; wild-type mice, 5 mg/kg i.p.): did not affect FAAH activity; Effect on liver FAAH activity (in words) (FAAH [5]; wild-type mice, 5 mg/kg i.p.): completely blocked FAAH activity; efflux ratio at 4 h (Abcg2): ≥ 10; PSA value [1]: ≥ 80 Å; Brain ID50 relative to dose needed to inhibit FAAH in liver (FAAH [2]; brain vs liver): 400 times; Brain FAAH activity median effective dose (ID50) (FAAH [2]; brain): 40 mg/kg; Liver FAAH activity ID50 (FAAH [2]; peripheral organs such as the liver): 0.1 mg/kg; efflux ratio at 4 h [3]: ≥ 2
